Variants at the floor of the assay were thinned out.
B1: tRNA (parent)
chain: GUUCCGUUGGCGUAAUGGUAACGCGUCUCCCUCCUAAGGAGAAGACUGCGGGUUCGAGUCCCGUACGGAACG

Variants of: B1
Assay: yeast fitness relative to wild type (ratio to wild type); higher = fitter; tRNA-Arg(CCU), competitive growth, 37 C, YPD
Summary of the method: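 Gene amplicons from the start population and from each of six end populations were read by 100-nucleotide paired-end sequencing. Those end populations came from pooled Saccharomyces cerevisiae strains carrying tRNA-Arg(CCU) gene variants at the native locus, competed in YPD at 37°C for 24 hours. Fitness relative to wild type was worked out from changes in genotype frequencies. Genotypes needed ≥ 100 starting reads, and estimates < 0.5 were set to 0.5.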

Going from G6C G23A C49U to G6C G38C C46A, the yeast fitness rises from ≤ 0.5 to 0.54.

G6C C31U U35A C46G G48A C49U U64C and G6C G23C C24A C61U cannot be ordered by yeast fitness: ≤ 0.5 for the first, ≤ 0.5 for the second.

G6C C22A C31G C49G G68C and G6C U7C A21U G44A cannot be ordered by yeast fitness: ≤ 0.5 for the first, ≤ 0.5 for the second.

First: G6C U16A G18C C22G
Second: G6C C31U C34G
The yeast fitness of the first is higher: 0.615 for the first, ≤ 0.5 for the second.

G6C C24G C27G C29A C34U U53A A70G and G6C U7C C34G C55U cannot be ordered by yeast fitness: ≤ 0.5 for the first, ≤ 0.5 for the second.

G6C G52A C55G and G6C U13C C24A C27G A36U cannot be ordered by yeast fitness: ≤ 0.5 for the first, ≤ 0.5 for the second.

G6C G44C A65G A70C and G6C C24U G38C A40G U47C cannot be ordered by yeast fitness: ≤ 0.5 for the first, ≤ 0.5 for the second.

G6C C31U A43G A69U and G6C G17A A36U C46A C49U C66A cannot be ordered by yeast fitness: ≤ 0.5 for the first, ≤ 0.5 for the second.

G6C C24U A65C and G6C U8C G23C C30A A42C G48C G52C cannot be ordered by yeast fitness: ≤ 0.5 for the first, ≤ 0.5 for the second.

G6C U8C G41C G51C and G6C U19C C22A U35C A69U cannot be ordered by yeast fitness: ≤ 0.5 for the first, ≤ 0.5 for the second.

G6C C34G A69C and G6C C24A C31U G38C cannot be ordered by yeast fitness: ≤ 0.5 for the first, ≤ 0.5 for the second.

First: G6C C24U C46G
Second: G6C U7C
The yeast fitness of the first is lower: 0.586 for the first, 0.757 for the second.

First: G6C G12A C49U G58C
Second: G6C C34U C66U A70U
The yeast fitness of the first is higher: 0.776 for the first, 0.639 for the second.

First: G6C G17A A36U
Second: G6C C27U A45G U64A
The yeast fitness of the first is lower: ≤ 0.5 for the first, 0.67 for the second.

G6C U8C C29G C61U and G6C U19C U32A A42C cannot be ordered by yeast fitness: ≤ 0.5 for the first, ≤ 0.5 for the second.

G6C C22A G41A G44C and G6C G18A G58A cannot be ordered by yeast fitness: ≤ 0.5 for the first, ≤ 0.5 for the second.

Compared with G6C U8C A42G, G6C U7G G17C U53A is lower in yeast fitness: 0.575 for the first, ≤ 0.5 for the second.

Compared with G6C C29A, G6C U7G A43U A65C is higher in yeast fitness: 0.667 for the first, 0.825 for the second.

Going from G6C C60A to G6C G10C C30U U35A, the yeast fitness falls from 0.583 to ≤ 0.5.

Compared with G6C G12A G58C, G6C U16C G41C G51A C55U is lower in yeast fitness: 0.964 for the first, ≤ 0.5 for the second.

Going from G6C C34U G44A C55G C66G to G6C G50C A69U, the yeast fitness falls from 0.649 to 0.554.

G6C U7C C31G and G6C U8A G58C C61A cannot be ordered by yeast fitness: ≤ 0.5 for the first, ≤ 0.5 for the second.

First: G6C C24A A69U
Second: G6C C24G C27G C29A C34U
The yeast fitness of the first is lower: ≤ 0.5 for the first, 0.684 for the second.

G6C G39C C55G and G6C G18C A21G A40U C49U cannot be ordered by yeast fitness: ≤ 0.5 for the first, ≤ 0.5 for the second.

G6C U19C C29U G38C U47C and G6C U13C C31G C33A cannot be ordered by yeast fitness: ≤ 0.5 for the first, ≤ 0.5 for the second.

First: G6C C33U
Second: G6C G51C G68C
The yeast fitness of the first is higher: 0.644 for the first, 0.562 for the second.

First: G6C U19G A43U G58C C66A
Second: G6C U7G G17C C60G
The yeast fitness of the first is lower: ≤ 0.5 for the first, 0.574 for the second.

G6C C46U A57C and G6C G38C C46A G67U cannot be ordered by yeast fitness: ≤ 0.5 for the first, ≤ 0.5 for the second.

G6C C24U G52A and G6C G52C A57U cannot be ordered by yeast fitness: ≤ 0.5 for the first, ≤ 0.5 for the second.

G6C C22A C31G A65C and G6C G10C C11U C55U C61G C62G cannot be ordered by yeast fitness: ≤ 0.5 for the first, ≤ 0.5 for the second.

Compared with G6C U7C G48A, G6C U7A G39C C55U A70G is lower in yeast fitness: 0.614 for the first, ≤ 0.5 for the second.

G6C G25C A37U G39C C62G and G6C G23C C31G cannot be ordered by yeast fitness: ≤ 0.5 for the first, ≤ 0.5 for the second.

G6C G10A C27A C61U A65U and G6C C49U U53C C61G cannot be ordered by yeast fitness: ≤ 0.5 for the first, ≤ 0.5 for the second.

First: G6C C34U G52C
Second: G6C U8C C49A
The yeast fitness of the first is higher: 0.565 for the first, ≤ 0.5 for the second.

Going from G6C G39C to G6C C34G A65G, the yeast fitness falls from 0.7 to ≤ 0.5.

Going from G6C U13A C24U C31A U54C to G6C G25A A70C, the yeast fitness rises from ≤ 0.5 to 0.631.

Compared with G6C U16C A42U G52U, G6C U16A G18C C22G C49U is lower in yeast fitness: 0.634 for the first, ≤ 0.5 for the second.

G6C C24A U28A C34U and G6C C60U C62A cannot be ordered by yeast fitness: ≤ 0.5 for the first, ≤ 0.5 for the second.

G6C C27A C30G G41C C61G C62U A69U and G6C U8C C60A C62U cannot be ordered by yeast fitness: ≤ 0.5 for the first, ≤ 0.5 for the second.

Going from G6C U8C G25A to G6C C33U G52C C55A, the yeast fitness falls from 0.581 to ≤ 0.5.

First: G6C G10C C22G C30U C34U A36U
Second: G6C G68C
The yeast fitness of the first is lower: 0.517 for the first, 0.874 for the second.

First: G6C U8G G10C A37G C62U U64A
Second: G6C C30A A45G C55G A57U C62G
The yeast fitness of the first is higher: 0.504 for the first, ≤ 0.5 for the second.
